Results as given in ChEMBL document CHEMBL4049415, “Kinetin Riboside and Its ProTides Activate the Parkinson's Disease Associated PTEN-Induced Putative Kinase 1 (PINK1) Independent of Mitochondrial Depolarization” (J Med Chem, 2017).
Calls of active or inactive are those of the source. The calls are words filed in the database; no cut-off is given here.

How the values were obtained:
[1] = biological target: Serine/threonine-protein kinase PINK1, mitochondrial (Homo sapiens) (UniProt Q9BXM7); assay: Activation of FLAG tagged PINK1 (unknown origin) expressed in Flp-In TRex HEK293 cells co-expressing wild-type Parkin assessed as Parkin Ser65 phosphorylation at 50 uM in absence of CCCP by immunoblotting analysis; type: cell-based; conditions: TDE = time-dependent effect
[2] = biological target: Serine/threonine-protein kinase PINK1, mitochondrial (Homo sapiens) (UniProt Q9BXM7); assay: Activation of FLAG tagged PINK1 (unknown origin) expressed in Flp-In TRex HEK293 cells co-expressed with Parkin S65A mutant assessed as Parkin phosphorylation at 50 uM in absence of CCCP by immunoblotting analysis; type: cell-based
[3] = biological target: Serine/threonine-protein kinase PINK1, mitochondrial (Homo sapiens) (UniProt Q9BXM7); assay: Activation of FLAG tagged PINK1 (unknown origin) expressed in Flp-In TRex HEK293 cells co-expressing wild-type Parkin assessed as Parkin Ser65 phosphorylation at 50 uM after 24 hrs in absence of CCCP by immunoblotting analysis; type: cell-based
[4] = biological target: T1, Lysosomal protective protein (Homo sapiens, UniProt P10619); assay: Drug level in pH 7.4 trizma buffer treated with phenyl(Isopropoxy-L-alaninyl) kinetin riboside phosphoramidate assessed as cathepsin A (unknown origin)-mediated metabolite formation at 5.0 mg measured after 2 to 12 hrs by 31P-NMR spectroscopic analysis; type: ADME
T1 sequence (P10619 whole entry): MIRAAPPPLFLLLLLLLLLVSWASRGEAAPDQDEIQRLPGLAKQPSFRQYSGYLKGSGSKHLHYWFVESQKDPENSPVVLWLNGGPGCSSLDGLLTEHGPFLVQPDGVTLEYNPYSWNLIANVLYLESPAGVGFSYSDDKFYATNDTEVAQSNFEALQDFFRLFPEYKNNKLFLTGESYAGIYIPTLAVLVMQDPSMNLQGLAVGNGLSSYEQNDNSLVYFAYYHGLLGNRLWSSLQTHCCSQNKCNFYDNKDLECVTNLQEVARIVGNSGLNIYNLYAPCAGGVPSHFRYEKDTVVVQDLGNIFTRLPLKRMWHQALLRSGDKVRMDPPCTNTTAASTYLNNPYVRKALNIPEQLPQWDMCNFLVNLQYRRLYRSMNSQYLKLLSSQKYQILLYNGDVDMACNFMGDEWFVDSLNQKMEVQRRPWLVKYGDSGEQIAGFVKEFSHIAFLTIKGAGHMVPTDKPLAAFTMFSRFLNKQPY

[5] = biological target: T1, Lysosomal protective protein; assay: Stability in pH 7.4 trizma buffer assessed as cathepsin A (unknown origin)-mediated compound hydrolysis at 5.0 mg measured after 15 mins by 31P-NMR spectroscopic analysis; type: ADME; conditions: pH 7.4, 0.25 h
[6] = Chemical stability of compound in pH 1 buffer at 5.0 mg measured at every 20 mins over 12 hrs by 31P-NMR spectroscopic analysis; type: physicochemical; conditions: pH 1, 12 h
How it was run: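 Acid stability: 5 mg in methanol-d4 mixed with pH 1 buffer (equal parts 0.2 M HCl and 0.2 M KCl). 31P NMR at 37 °C, spectra every 20 min over 12 h; persistence of parent phosphorus peaks followed.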

[7] = biological target: T1, Lysosomal protective protein; assay: (§1) Stability in pH 7.4 trizma buffer assessed as cathepsin A (unknown origin)-mediated compound hydrolysis by measuring parent compound remaining at 5.0 mg measured after 12 hrs by 31P-NMR spectroscopic analysis; type: ADME; conditions: pH 7.4, 12 h
Serum [8] = assay: Metabolic stability of compound in human serum at 5.0 mg measured at even intervals over 11 hrs by 31P-NMR spectroscopic analysis; type: ADME, cell-free
How it was run: (§2)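 Serum stability: 5.0 mg in DMSO-d6 and D2O, thawed human or mouse serum added in the NMR tube. 31P NMR at 37 °C, spectra immediately, at 30 min, then at even intervals over 11 h. Controls were compound without serum, and serum without compound.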

[9] = biological target: T1, Lysosomal protective protein; assay: Drug metabolism in pH 7.4 trizma buffer assessed as cathepsin A (unknown origin)-mediated (S)-2-((((2R,3S,4R,5R)-5-(6-(furan-2-ylmethylamino)-9H-purin-9-yl)-3,4-dihydroxytetrahydrofuran-2-yl)methoxy)oxidophosphorylamino)propanoate formation at 5.0 mg measured after 2 to 12 hrs by 31P-NMR spectroscopic analysis; type: ADME
Serum [10] = assay: Metabolic stability of the compound in mouse serum at 5.0 mg measured at even intervals over 11 hrs by 31P-NMR spectroscopic analysis; type: ADME, cell-free; how it was run: as §2
[11] = biological target: T1, Lysosomal protective protein; assay: Prodrug activation in pH 7.4 trizma buffer assessed as cathepsin A (unknown origin)-mediated kinetin riboside monophosphate metabolite formation at 5.0 mg measured after 48 hrs by 31P-NMR spectroscopic analysis; type: ADME; conditions: pH 7.4, 48 h
[12] = biological target: T2, cathepsin A (lysosomal protective protein) (Homo sapiens, UniProt P10619); assay: as §1; type: ADME; conditions: cathepsin A in trizma buffer, pH 7.4, read-out: Stability
T2 sequence (P10619 whole entry): T1 sequence (P10619 whole entry)

[13] = biological target: Serine/threonine-protein kinase PINK1, mitochondrial (Homo sapiens) (UniProt Q9BXM7); assay: Activation of FLAG tagged PINK1 (unknown origin) expressed in Flp-In TRex HEK293 cells co-expressed with wild-type Parkin assessed as Parkin Ser65 phosphorylation at 10 uM by immunoblotting analysis; type: cell-based; conditions: TDE = time-dependent effect

Sequence of Serine/threonine-protein kinase PINK1, mitochondrial (Homo sapiens) (Q9BXM7 whole entry): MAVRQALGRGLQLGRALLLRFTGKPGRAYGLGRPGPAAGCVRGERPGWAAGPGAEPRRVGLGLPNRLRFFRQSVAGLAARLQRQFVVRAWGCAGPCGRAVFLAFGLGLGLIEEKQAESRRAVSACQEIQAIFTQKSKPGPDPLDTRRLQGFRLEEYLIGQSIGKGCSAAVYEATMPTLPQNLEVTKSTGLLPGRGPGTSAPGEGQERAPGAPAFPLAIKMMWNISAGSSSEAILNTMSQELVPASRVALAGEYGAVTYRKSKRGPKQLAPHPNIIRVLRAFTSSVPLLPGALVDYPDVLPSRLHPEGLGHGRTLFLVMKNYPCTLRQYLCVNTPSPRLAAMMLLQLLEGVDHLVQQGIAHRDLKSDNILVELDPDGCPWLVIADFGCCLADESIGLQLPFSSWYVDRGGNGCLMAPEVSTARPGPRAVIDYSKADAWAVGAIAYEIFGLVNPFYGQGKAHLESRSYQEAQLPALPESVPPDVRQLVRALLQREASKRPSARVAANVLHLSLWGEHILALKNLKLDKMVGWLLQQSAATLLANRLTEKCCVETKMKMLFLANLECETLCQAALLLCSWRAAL

C[C@H](NP(=O)(OC[C@H]1O[C@@H](n2cnc3c(NCc4ccco4)ncnc32)[C@H](O)[C@@H]1O)Oc1ccccc1)C(=O)OCc1ccccc1 (stereo partly drawn)
Activity [1]: Tde
Activity [2]: inactive
Activity [3]: Active

OC[C@H]1O[C@@H](n2cnc3c(NCc4ccco4)ncnc32)[C@H](O)[C@@H]1O
Activity [3]: Active

C[C@H](NP(=O)(O)OC[C@H]1O[C@@H](n2cnc3c(NCc4ccco4)ncnc32)[C@H](O)[C@@H]1O)C(=O)O
Drug metabolism [4]: Metabolite_Detected

COC(=O)[C@H](C)NP(=O)(OC[C@H]1O[C@@H](n2cnc3c(NCc4ccco4)ncnc32)[C@H](O)[C@@H]1O)Oc1ccccc1 (stereo partly drawn)
Activity [3]: Active

CC(C)OC(=O)[C@H](C)NP(=O)(OC[C@H]1O[C@@H](n2cnc3c(NCc4ccco4)ncnc32)[C@H](O)[C@@H]1O)Oc1ccccc1 (stereo partly drawn)
Stability [5]: Stable
Stability [6]: Stable
Stability [7]: Unstable
Stability (Serum [8]): Stable
Drug metabolism [9]: Metabolite_Detected
Activity [3]: Active
Stability (Serum [10]): Stable
Drug metabolism [11]: Metabolite_Detected

C[C@H](NP(=O)(OC[C@H]1O[C@@H](n2cnc3c(NCc4ccco4)ncnc32)[C@H](O)[C@@H]1O)Oc1ccccc1)C(=O)OC(C)(C)C (stereo partly drawn)
remaining at 12 h [12]: 50%
Activity [3]: inactive

N#CC(C#N)=NNc1cccc(Cl)c1
Activity [13]: Tde

c1coc(CNc2ncnc3[nH]cnc23)c1
Activity [3]: inactive
